Activity calls are given as the source filed them.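 How the source made its calls, unless noted: active means duplicate-averaged activation above buffer control mean plus 5 SD of those controls; inactive means the rest.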
How the values were obtained:
[1] = nonspecific flux increase, KCNQ1-free cells – parental CHO cells, counter-screen for KCNQ1 potentiator project (AID 493006); conditions: parental CHO-K1 cells, FluxOR thallium flux, at 10 µM; hits give high values;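 on activation: fluorescence ratio of max minus min over baseline after K+ and Tl+ depolarization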
How it was run: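 Material: untransfected host CHO-K1 cells with FluxOR thallium dye. Timing: overnight 37 °C plating, 90 min RT dye, 20 min compound. Detection: kinetic FluxOR fluorescence, 10 s baseline, 110 s after stimulus. Read-out basis: max-minus-min fluorescence over baseline, percent of buffer-to-R-L3 span. Replicates: duplicate wells per compound, percent values averaged.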

[2] = target: Potassium voltage-gated channel subfamily KQT member 1 (Homo sapiens) (UniProt P51787); test: enhancement of KCNQ1 channel thallium flux – FluxOR thallium flux, CHO cells, duplicates, confirmation (AID 493007;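 active means potentiation averaged over duplicate wells exceeding buffer-only control mean by more than 3 SD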;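 on outcome: cells depolarized by a potassium plus thallium sulfate stimulus after compound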); conditions: KCNQ1 cell line, FluxOR thallium flux fluorescence, at 10 µM; hits give high values, % of reference activator effect, buffer zero
Chain of Potassium voltage-gated channel subfamily KQT member 1 (Homo sapiens) (P51787 whole entry, looked up): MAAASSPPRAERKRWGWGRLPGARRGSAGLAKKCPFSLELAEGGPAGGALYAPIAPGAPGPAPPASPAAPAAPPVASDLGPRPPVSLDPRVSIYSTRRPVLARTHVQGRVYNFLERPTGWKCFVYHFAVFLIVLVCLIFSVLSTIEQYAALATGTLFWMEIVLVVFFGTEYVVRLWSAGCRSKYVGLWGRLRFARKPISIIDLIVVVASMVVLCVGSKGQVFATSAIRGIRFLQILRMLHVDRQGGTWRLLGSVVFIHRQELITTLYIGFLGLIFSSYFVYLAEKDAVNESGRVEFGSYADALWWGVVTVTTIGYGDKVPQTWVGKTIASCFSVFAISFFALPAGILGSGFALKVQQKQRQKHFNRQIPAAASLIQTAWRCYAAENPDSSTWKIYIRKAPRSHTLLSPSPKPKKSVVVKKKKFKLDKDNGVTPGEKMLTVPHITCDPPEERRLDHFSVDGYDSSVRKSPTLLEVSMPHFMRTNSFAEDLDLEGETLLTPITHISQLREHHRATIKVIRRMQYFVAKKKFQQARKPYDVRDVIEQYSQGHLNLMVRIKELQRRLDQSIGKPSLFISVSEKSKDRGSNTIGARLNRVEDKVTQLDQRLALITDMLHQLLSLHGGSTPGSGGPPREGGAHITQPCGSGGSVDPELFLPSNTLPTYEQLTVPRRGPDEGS
How it was run: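 Test system – KCNQ1-expressing CHO cell line · Incubation – FluxOR dye loading 90 min, compound exposure 20 min, room temperature · Detection – FluxOR Tl+ flux fluorescence, 10 s baseline plus 110 s recording · Controls – buffer-only wells as 0% and R-L3 activator as 100%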

[3] = target: Potassium voltage-gated channel subfamily KQT member 2 (Rattus norvegicus) (UniProt O88943); test: KCNQ2 thallium flux enhancement – KCNQ2-CHO-K1 cells, selectivity assay for KCNQ1 potentiator project (AID 493009;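 active means mean duplicate potentiation above the buffer control mean plus 5 SD of buffer wells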;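 further: assay conditions were tuned for KCNQ1 rather than KCNQ2 modulators; signal is max minus min fluorescence divided by baseline after thallium stimulus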); conditions: FluxOR thallium flux fluorescence, at 10 µM; hits give high values, scaled: buffer 0, activator control 100
Chain of Potassium voltage-gated channel subfamily KQT member 2 (Rattus norvegicus) (O88943 whole entry, looked up): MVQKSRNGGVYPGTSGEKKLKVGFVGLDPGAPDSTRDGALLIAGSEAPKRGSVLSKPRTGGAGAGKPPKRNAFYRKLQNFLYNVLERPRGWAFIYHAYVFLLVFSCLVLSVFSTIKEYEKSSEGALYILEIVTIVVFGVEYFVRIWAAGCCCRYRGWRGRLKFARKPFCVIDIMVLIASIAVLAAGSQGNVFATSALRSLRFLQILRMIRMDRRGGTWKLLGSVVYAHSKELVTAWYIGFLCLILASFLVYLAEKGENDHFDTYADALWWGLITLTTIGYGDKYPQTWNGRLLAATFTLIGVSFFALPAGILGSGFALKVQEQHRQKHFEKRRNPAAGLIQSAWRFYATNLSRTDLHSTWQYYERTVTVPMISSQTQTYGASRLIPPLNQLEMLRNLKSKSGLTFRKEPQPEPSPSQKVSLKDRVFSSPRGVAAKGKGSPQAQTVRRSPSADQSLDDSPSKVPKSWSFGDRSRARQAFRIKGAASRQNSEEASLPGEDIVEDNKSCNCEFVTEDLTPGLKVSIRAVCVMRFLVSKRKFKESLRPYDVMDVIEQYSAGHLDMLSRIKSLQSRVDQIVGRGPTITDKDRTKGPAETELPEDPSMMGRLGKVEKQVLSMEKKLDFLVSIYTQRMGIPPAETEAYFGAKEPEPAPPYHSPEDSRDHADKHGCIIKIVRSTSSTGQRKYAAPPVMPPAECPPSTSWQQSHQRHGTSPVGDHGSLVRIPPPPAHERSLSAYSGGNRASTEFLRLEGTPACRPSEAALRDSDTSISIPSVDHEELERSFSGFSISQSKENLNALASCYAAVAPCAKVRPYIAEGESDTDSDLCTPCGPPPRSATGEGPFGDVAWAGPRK

[4] = target: Potassium voltage-gated channel subfamily KQT member 1 (Homo sapiens) (UniProt P51787); test: KCNQ1 activators by electrophysiology – IonWorks patch clamp, KCNQ1-CHO cells, orthogonal assay for KCNQ1 potentiator project, confirmation (AID 493184;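 active means current rise at least 3 SD above the untreated control mean in each of two repeat wells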); conditions: automated patch clamp current, at 10 µM; hits give high values
How it was run: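 Read-out: Percent current increase versus pre-compound level | Assay system: CHO cells carrying KCNQ1 | Measured by: Automated perforated-patch electrophysiology | Medium: External bath solution at pH 7.4 | Dosing: One dose, 10 µM final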

| SMILES | outcome [1] | outcome [2] | outcome [3] | outcome [4] | activation [1] | potentiation [2] | potentiation [3] |
| --- | --- | --- | --- | --- | --- | --- | --- |
| CCCn1nnnc1SCC(=O)c1ccc2c(c1)OCCO2 | inactive | inactive | inactive | inactive | – | – | – |
| CC1C/C(=C/c2ccncc2)C(=O)/C(=C/c2ccncc2)C1 (stereo not given) | inactive | inactive | inactive | inactive | – | – | – |
| CCOc1ccc(NC(=O)CN(C)C(=O)C2CCN(c3ncnc4sc(C)c(C)c34)CC2)cc1OCC | inactive | inactive | inactive | inactive | – | – | – |
| CCC(C)CCCCCCCCCCC(=O)O (stereo not given) | – | – | – | inactive | 382% (active) | 318% (active) | 302% (active) |
| CCCCCCCCCCCCC/C=C/[C@@H](O)[C@@H](N)CO | – | – | – | inactive | 406% (active) | 218% (active) | 414% (active) |
| Cc1cccc(NC(=S)NC(=O)c2cc(-c3ccccc3)nc3ccccc23)c1 | inactive | – | inactive | inactive | – | 32% (active) | – |
| O=C(NC(=S)NCCC1=CCCCC1)c1ccc(Br)o1 | – | – | – | inactive | 212% (active) | 304% (active) | 371% (active) |
| CCOc1ccc(NC(=S)NC(=O)c2ccco2)cc1 | inactive | – | – | inactive | – | 29% (active) | 180% (active) |
| CN(C)CCCC1(O)c2ccccc2C=Cc2ccccc21 | – | – | inactive | inactive | 139% (active) | 29% (active) | – |
| Cc1ccc2nc(C)cc(N/N=C/c3cccnc3)c2c1 | inactive | inactive | inactive | inactive | – | – | – |
| Cc1[nH]n(C(N)=S)c(=O)c1N=Nc1ccc2ccccc2c1 | – | – | – | inactive | 150% (active) | 238% (active) | 628% (active) |
| CCCc1cc(=O)[nH]c(SCC(=O)NC(=O)c2ccccc2)n1 | inactive | inactive | inactive | inactive | – | – | – |
| COc1ccc(NC(=O)[C@@H]2CC=C[C@@H]3CCN(C4CCCCC4)C(=O)[C@@H]32)cc1 | inactive | inactive | inactive | inactive | – | – | – |
| Oc1c(Br)cc(Br)cc1C=Nc1cccnc1 | – | – | inactive | inactive | 146% (active) | 48% (active) | – |
| CCN1C(=O)/C(=C/c2ccc(OCc3ccc(C(=O)O)cc3)c(Cl)c2)NC1=S | – | inactive | – | inactive | 136% (active) | – | 168% (active) |
| O=c1cc(-c2ccccc2)nc2c(-c3ccccc3)c(C(F)(F)F)[nH]n12 | – | – | – | inactive | 626% (active) | 282% (active) | 591% (active) |
| Cc1cccc(NC(=O)CSc2ccc3nnc(-c4cccnc4)n3n2)c1 | inactive | inactive | inactive | inactive | – | – | – |
| COc1cccc(C(=O)COc2ccc(NC(=O)c3ccccc3)cc2)c1 | inactive | inactive | inactive | inactive | – | – | – |
| O=c1c(O)c(-c2cccs2)oc2ccc(Cl)cc12 | – | – | – | inactive | 570% (active) | 128% (active) | 553% (active) |
| O=C(NC(=S)Nc1nc(-c2ccccc2)cs1)c1ccco1 | inactive | – | inactive | inactive | – | 48.5% (active) | – |
| COc1ccc2c(-c3ccccc3)cc(=S)[nH]c2c1 | – | – | – | inactive | 210% (active) | 50.5% (active) | 231% (active) |
| Cc1ccc(C)c(S(=O)(=O)NCC(=O)N2CCCC2)c1 | inactive | inactive | inactive | inactive | – | – | – |
| S=c1[nH]nc(-c2ccco2)n1/N=C/c1ccc(Cl)cc1Cl | – | – | – | inactive | 174% (active) | 48% (active) | 173% (active) |
| O=C1c2cccc3cccc(c23)C(=O)C1(O)O | inactive | inactive | inactive | inactive | – | – | – |
| Oc1ccc(C[C@@H]2CNCCN2CCc2cc(C(F)(F)F)cc(C(F)(F)F)c2)cc1 | inactive | inactive | inactive | inactive | – | – | – |
| CC1CCN(C(=S)NC(=O)c2ccccc2)CC1 | inactive | inactive | – | inactive | – | – | 150% (active) |
| O=C(O)c1ccccc1NS(=O)(=O)c1cccc(-n2sc3ccccc3c2=O)c1 | – | – | inactive | inactive | 154% (active) | 18% (active) | – |
| Cc1ccccc1Cn1c(O)c(N=NC(=S)Nc2ccccc2F)c2ccccc21 | inactive | – | inactive | inactive | – | 36% (active) | – |
| O=C(CCN1CCc2ccccc2CC1)c1ccc2c(c1)OCCO2 | – | – | – | inactive | 150% (active) | 38% (active) | 176% (active) |
| O=C(CSc1nc(=O)n2ccccc2n1)NCc1ccccc1 | inactive | inactive | inactive | inactive | – | – | – |

— PubChem BioAssay
